# Values joined by “and” are separate entries in the source; they are usually repeats but may differ in a detail not shown here. Equal entries are not always repeated.
# Test system: U2OS
# Experiment: Multiplex assay against U2OS
# Format: toxicity, cell-based
# Details: human
# Method in brief: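 Compound was added to live cells that had been stained at seeding with Hoechst33342, BioTracker Green Microtubule Cytoskeleton Dye, MitoTracker Red and Annexin V Alexa Fluor 680, and imaging followed on a CQ1 microscope at 37°C and 5% CO2. CellPathfinder machine-learning gating divided cells into Hoechst high-intensity objects or normal cells, normal cells into healthy, pyknosed or fragmented nuclei, and pyknosed cells into mitotic or apoptotic. Tubulin, mitochondrial-mass and membrane-permeability phenotypes are per cents of healthy-nucleus cells.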
# [1] = 12 h, 1 µM, compound concentration 1 uM
# [2] = 12 h, 10 µM, compound concentration 10 uM
# [3] = 24 h, 1 µM, compound concentration 1 uM
# [4] = 24 h, 10 µM, compound concentration 10 uM
# [5] = 48 h, 1 µM, compound concentration 1 uM
# [6] = 48 h, 10 µM, compound concentration 10 uM
smiles,measurement,setting,value
Cc1c(CC(=O)O)c2cccnc2n1Cc1ccc(S(C)(=O)=O)cc1C(F)(F)F [FEVIPIPRANT],Population Apoptotic (%),[1],80% and 50%
same,Population Fragmented Nuclei (%),[1],25% and 22%
same,Population Healthy Nuclei (%),[1],64% and 72%
same,Population Hoechst High Intensity Objects (%),[1],1%
same,Population Membrane Permeable-Phenotype (%),[1],2% and 8%
same,Population Mitochondria Different-Phenotype (%),[1],2% and 1%
same,Population Mitotic Cells (%),[1],19% and 50%
same,Population Normal (%),[1],98%
same,Population Pyknosed Nuclei (%),[1],9% and 5%
same,Population Tubulin-Different-Phenotype (%),[1],0% and 9%
same,Total Cell Count,[1],224 and 118
same,Population Apoptotic (%),[2],90% and 100%
same,Population Fragmented Nuclei (%),[2],27% and 22%
same,Population Healthy Nuclei (%),[2],65% and 73%
same,Population Hoechst High Intensity Objects (%),[2],2% and 0%
same,Population Membrane Permeable-Phenotype (%),[2],3% and 8%
same,Population Mitochondria Different-Phenotype (%),[2],0% and 3%
same,Population Mitotic Cells (%),[2],9% and 0%
same,Population Normal (%),[2],97% and 99%
same,Population Pyknosed Nuclei (%),[2],7% and 3%
same,Population Tubulin-Different-Phenotype (%),[2],1% and 4%
same,Total Cell Count,[2],287 and 116
same,Population Apoptotic (%),[3],80% and 66%
same,Population Fragmented Nuclei (%),[3],20% and 17%
same,Population Healthy Nuclei (%),[3],71% and 74%
same,Population Hoechst High Intensity Objects (%),[3],2% and 0%
same,Population Membrane Permeable-Phenotype (%),[3],1% and 9%
same,Population Mitochondria Different-Phenotype (%),[3],3% and 0%
same,Population Mitotic Cells (%),[3],20% and 33%
same,Population Normal (%),[3],97% and 100%
same,Population Pyknosed Nuclei (%),[3],8%
same,Population Tubulin-Different-Phenotype (%),[3],1% and 10%
same,Total Cell Count,[3],256 and 145
same,Population Apoptotic (%),[4],96% and 100%
same,Population Fragmented Nuclei (%),[4],20% and 12%
same,Population Healthy Nuclei (%),[4],70% and 78%
same,Population Hoechst High Intensity Objects (%),[4],0% and 1%
same,Population Membrane Permeable-Phenotype (%),[4],5% and 8%
same,Population Mitochondria Different-Phenotype (%),[4],3% and 2%
same,Population Mitotic Cells (%),[4],3% and 0%
same,Population Normal (%),[4],99% and 98%
same,Population Pyknosed Nuclei (%),[4],8%
same,Population Tubulin-Different-Phenotype (%),[4],3%
same,Total Cell Count,[4],326 and 119
same,Population Apoptotic (%),[5],65% and 90%
same,Population Fragmented Nuclei (%),[5],18% and 20%
same,Population Healthy Nuclei (%),[5],71% and 67%
same,Population Hoechst High Intensity Objects (%),[5],2%
same,Population Membrane Permeable-Phenotype (%),[5],4% and 8%
same,Population Mitochondria Different-Phenotype (%),[5],3% and 5%
same,Population Normal (%),[5],97%
same,Population Pyknosed Nuclei (%),[5],10% and 12%
same,Population Tubulin-Different-Phenotype (%),[5],2% and 9%
same,Total Cell Count,[5],379 and 187
same,Population Apoptotic (%),[6],91% and 100%
same,Population Fragmented Nuclei (%),[6],17% and 15%
same,Population Healthy Nuclei (%),[6],73% and 76%
same,Population Hoechst High Intensity Objects (%),[6],1% and 3%
same,Population Membrane Permeable-Phenotype (%),[6],4% and 5%
same,Population Mitochondria Different-Phenotype (%),[6],3% and 1%
same,Population Mitotic Cells (%),[6],8% and 0%
same,Population Normal (%),[6],98% and 96%
same,Population Pyknosed Nuclei (%),[6],8%
same,Population Tubulin-Different-Phenotype (%),[6],3%
same,Total Cell Count,[6],408 and 158
Nc1nccc(-c2ccn3c(N)nccc23)n1,Population Apoptotic (%),[1],36.59% and 39.13%
same,Population Fragmented Nuclei (%),[1],1.59% and 3.62%
same,Population Healthy Nuclei (%),[1],89.07% and 79.71%
same,Population Hoechst High Intensity Objects (%),[1],0%
same,Population Membrane Permeable-Phenotype (%),[1],0.51% and 5.45%
same,Population Mitochondria Different-Phenotype (%),[1],0.26% and 7.27%
same,Population Mitotic Cells (%),[1],63.41% and 60.87%
same,Population Normal (%),[1],100%
same,Population Pyknosed Nuclei (%),[1],9.34% and 16.67%
same,Population Tubulin-Different-Phenotype (%),[1],1.28% and 0.91%
same,Population Apoptotic (%),[2],37.93% and 47.62%
same,Population Fragmented Nuclei (%),[2],1.07% and 2.9%
same,Population Healthy Nuclei (%),[2],91.15% and 81.88%
same,Population Hoechst High Intensity Objects (%),[2],0%
same,Population Membrane Permeable-Phenotype (%),[2],0.88% and 1.77%
same,Population Mitochondria Different-Phenotype (%),[2],0.59% and 8.85%
same,Population Mitotic Cells (%),[2],62.07% and 52.38%
same,Population Normal (%),[2],100%
same,Population Pyknosed Nuclei (%),[2],7.77% and 15.22%
same,Population Tubulin-Different-Phenotype (%),[2],1.47% and 0%
same,Total Cell Count,[2],373 and 138
same,Population Apoptotic (%),[3],48.28% and 64.29%
same,Population Fragmented Nuclei (%),[3],1.88% and 4%
same,Population Healthy Nuclei (%),[3],88.23% and 88%
same,Population Hoechst High Intensity Objects (%),[3],0%
same,Population Membrane Permeable-Phenotype (%),[3],0% and 3.25%
same,Population Mitochondria Different-Phenotype (%),[3],0.39% and 5.19%
same,Population Mitotic Cells (%),[3],51.72% and 35.71%
same,Population Normal (%),[3],100%
same,Population Pyknosed Nuclei (%),[3],9.9% and 8%
same,Population Tubulin-Different-Phenotype (%),[3],1.16% and 0.65%
same,Population Apoptotic (%),[4],40.48% and 37.04%
same,Population Fragmented Nuclei (%),[4],3.09% and 2.73%
same,Population Healthy Nuclei (%),[4],88.8% and 82.51%
same,Population Hoechst High Intensity Objects (%),[4],0%
same,Population Membrane Permeable-Phenotype (%),[4],0.22% and 0.66%
same,Population Mitochondria Different-Phenotype (%),[4],0.22% and 2.65%
same,Population Mitotic Cells (%),[4],59.52% and 62.96%
same,Population Normal (%),[4],100%
same,Population Pyknosed Nuclei (%),[4],8.11% and 14.75%
same,Population Tubulin-Different-Phenotype (%),[4],1.09% and 0%
same,Total Cell Count,[4],518 and 183
same,Population Apoptotic (%),[5],45.74% and 43.75%
same,Population Fragmented Nuclei (%),[5],1.77% and 2.26%
same,Population Healthy Nuclei (%),[5],88.99% and 85.66%
same,Population Hoechst High Intensity Objects (%),[5],0%
same,Population Membrane Permeable-Phenotype (%),[5],1.33% and 2.64%
same,Population Mitochondria Different-Phenotype (%),[5],0.11% and 5.73%
same,Population Mitotic Cells (%),[5],54.26% and 56.25%
same,Population Normal (%),[5],100%
same,Population Pyknosed Nuclei (%),[5],9.24% and 12.08%
same,Population Tubulin-Different-Phenotype (%),[5],1.44% and 1.32%
same,Population Apoptotic (%),[6],43.48% and 40%
same,Population Fragmented Nuclei (%),[6],3.29% and 3.46%
same,Population Healthy Nuclei (%),[6],87.54% and 84.43%
same,Population Hoechst High Intensity Objects (%),[6],0% and 0.34%
same,Population Membrane Permeable-Phenotype (%),[6],0.91% and 2.05%
same,Population Mitochondria Different-Phenotype (%),[6],0.23% and 2.87%
same,Population Mitotic Cells (%),[6],56.52% and 60%
same,Population Normal (%),[6],100% and 99.66%
same,Population Pyknosed Nuclei (%),[6],9.17% and 12.11%
same,Population Tubulin-Different-Phenotype (%),[6],1.03% and 2.46%

# From ChEMBL document CHEMBL5724801, “EUbOPEN Chemogenomics Library - Multiplex” (2024)
